Assay results: ChEMBL document CHEMBL1131455, “5-HT3 antagonists derived from aminopyridazine-type muscarinic M1 agonists” (J Med Chem, 1998)

Key:
[1] = biological target: T1, Serotonin 3 (5-HT3) receptor (Rattus norvegicus, UniProt P35563+Q9JJ16); experiment: Compound was evaluated for its binding affinity for 5-hydroxytryptamine 3 receptor by measuring displacement of [3H]granisetron from rat cerebral cortex; format: tissue-based
T1 sequence (P35563 whole entry): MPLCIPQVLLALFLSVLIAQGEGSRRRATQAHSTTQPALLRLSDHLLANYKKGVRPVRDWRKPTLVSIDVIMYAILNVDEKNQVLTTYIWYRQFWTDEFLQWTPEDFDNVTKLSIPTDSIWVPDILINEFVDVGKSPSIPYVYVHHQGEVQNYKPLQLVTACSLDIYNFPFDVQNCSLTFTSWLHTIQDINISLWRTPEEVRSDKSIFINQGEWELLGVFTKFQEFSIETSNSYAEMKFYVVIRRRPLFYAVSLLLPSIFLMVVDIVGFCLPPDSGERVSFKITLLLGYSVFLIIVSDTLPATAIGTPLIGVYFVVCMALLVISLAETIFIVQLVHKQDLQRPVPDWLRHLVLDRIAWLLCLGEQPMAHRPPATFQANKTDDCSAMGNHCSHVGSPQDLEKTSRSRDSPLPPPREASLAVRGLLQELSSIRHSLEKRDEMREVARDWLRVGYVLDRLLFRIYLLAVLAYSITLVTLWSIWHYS
T1 sequence (Q9JJ16 whole entry): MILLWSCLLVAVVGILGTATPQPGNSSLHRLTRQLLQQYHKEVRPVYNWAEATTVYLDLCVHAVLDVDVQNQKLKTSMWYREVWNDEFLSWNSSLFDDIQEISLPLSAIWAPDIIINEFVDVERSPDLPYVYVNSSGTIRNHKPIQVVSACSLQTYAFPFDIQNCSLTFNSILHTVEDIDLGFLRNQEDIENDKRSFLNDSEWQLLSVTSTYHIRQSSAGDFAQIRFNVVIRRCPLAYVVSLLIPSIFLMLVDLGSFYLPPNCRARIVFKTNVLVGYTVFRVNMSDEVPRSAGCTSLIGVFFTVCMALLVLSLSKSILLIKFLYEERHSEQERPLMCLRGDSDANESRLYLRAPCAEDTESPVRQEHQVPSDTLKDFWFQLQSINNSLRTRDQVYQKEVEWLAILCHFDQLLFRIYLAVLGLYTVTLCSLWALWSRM
Method in brief: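 Male Sprague-Dawley rat cerebral cortex homogenized in cold 50 mM HEPES pH 7.5, then washed three times by centrifugation (48000g, 4 °C); roughly 2.5 mg protein/mL. […] Filters were presoaked 2 h in 0.3% polyethylenimine. Nonspecific binding defined with 100 nM zacopride; bound counted by liquid scintillation.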

[2] = biological target: T2, Muscarinic acetylcholine receptor M1 (Rattus norvegicus, UniProt P08482); experiment: Compound was evaluated for its binding affinity for Muscarinic acetylcholine receptor M1 by measuring displacement of [3H]- pirenzepine from rat hippocampus; format: tissue-based
T2 sequence (P08482 whole entry): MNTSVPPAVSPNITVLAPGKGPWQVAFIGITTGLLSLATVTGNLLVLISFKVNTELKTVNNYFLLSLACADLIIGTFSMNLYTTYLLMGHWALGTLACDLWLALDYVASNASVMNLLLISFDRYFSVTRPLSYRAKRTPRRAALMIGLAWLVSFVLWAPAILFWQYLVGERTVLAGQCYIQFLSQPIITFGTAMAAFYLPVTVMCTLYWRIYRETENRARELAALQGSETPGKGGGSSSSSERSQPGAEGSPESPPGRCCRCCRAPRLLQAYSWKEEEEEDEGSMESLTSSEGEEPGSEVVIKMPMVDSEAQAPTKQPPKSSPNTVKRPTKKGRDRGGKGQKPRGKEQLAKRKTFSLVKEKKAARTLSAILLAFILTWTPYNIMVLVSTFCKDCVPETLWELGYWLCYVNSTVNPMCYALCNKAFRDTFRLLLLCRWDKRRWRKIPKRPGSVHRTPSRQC
Method in brief: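 Adult rat hippocampus homogenized 1:200 w/v in 50 mM Na/K phosphate pH 7.4 with 1 mM EDTA and 0.1 mM PMSF. 0.5 mg tissue competed against [3H]pirenzepine (0.7-1 nM) for 2 h 30 min at 25 °C. Bound separated by filtration on 0.3% polyethylenimine-treated GF/C filters. Atropine defined nonspecific binding.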

[3] = biological target: T3, Muscarinic acetylcholine receptor M2 (Rattus norvegicus, UniProt P10980); experiment: Compound was evaluated for its binding affinity for Muscarinic acetylcholine receptor M2 by measuring displacement of [3H]- NMS ligand from rat cardiac cells.
T3 sequence (P10980 whole entry): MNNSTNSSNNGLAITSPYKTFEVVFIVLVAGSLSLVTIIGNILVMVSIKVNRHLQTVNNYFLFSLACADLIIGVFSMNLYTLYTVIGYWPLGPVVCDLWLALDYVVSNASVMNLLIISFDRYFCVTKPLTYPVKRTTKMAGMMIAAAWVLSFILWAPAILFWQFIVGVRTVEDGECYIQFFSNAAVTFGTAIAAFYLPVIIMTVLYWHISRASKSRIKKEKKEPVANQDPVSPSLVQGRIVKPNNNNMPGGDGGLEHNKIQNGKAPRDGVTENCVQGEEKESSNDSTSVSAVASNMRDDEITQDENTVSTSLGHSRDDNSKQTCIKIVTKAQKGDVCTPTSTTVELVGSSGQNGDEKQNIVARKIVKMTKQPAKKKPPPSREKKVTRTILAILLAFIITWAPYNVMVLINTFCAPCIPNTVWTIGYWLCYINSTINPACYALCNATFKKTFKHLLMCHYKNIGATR
Method in brief: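 Adult rat cardiac cells homogenized 1:200 w/v in 50 mM sodium phosphate pH 7.4. Competition run with 0.2 nM [3H]NMS, 0.5 mg tissue and varying unlabeled ligand concentrations for 1 h at 37 °C. Bound separated by GF/C filtration. Atropine used for nonspecific binding.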

[4] = biological target: T1, Serotonin 3 (5-HT3) receptor; experiment: Compound was evaluated for its binding affinity for 5-hydroxytryptamine 3 receptor by measuring displacement [3H]GR-65630 in rat cerebral cortex; format: tissue-based
[5] = biological target: T1, Serotonin 3 (5-HT3) receptor; experiment: Compound was evaluated for its binding affinity for 5-hydroxytryptamine 3 receptor by measuring displacement [3H]GR-65630 in rat cerebral cortex.; format: tissue-based
[6] = biological target: Serotonin (5-HT) receptor; experiment: Potency was evaluated on rabbit heart serotonergic receptors; parameters: species or system Oryctolagus cuniculus

Compound | IC50 [1] [µM] | Ki [2] [µM] | Ki [3] [µM] | Ki [4] [µM] | also measured
CCN(CC)CCNC(=O)c1cc(Cl)c(N)cc1OC [METOCLOPRAMIDE] |  |  |  | 0.348 | 
CN1[C@@H]2CC[C@H]1C[C@@H](OC(=O)c1cc(Cl)cc(Cl)c1)C2 [BEMESETRON] |  |  |  | 0.054 | 
Cn1cc(-c2noc(C3CN4CCC3CC4)n2)c2ccccc21 (configuration not stated) |  |  |  |  | IC50 [5]: 0.0014 µM
CN1CCN(c2nncc3ccccc23)CC1 | 0.01 | 10 | 38 |  | 
O=C(OC1C2CC3CC1N2CC3=O)c1c[nH]c2ccccc12 (configuration not stated) |  |  |  |  | pA2 [6]: 9.8

Continued, in another order:

IC50 [1] [µM] | Ki [2] [µM] | Ki [3] [µM] | Ki [4] [µM] | Compound | also measured
0.425 | 15.6 | 71 |  | CN1CCN(c2ccc(-c3ccccc3)nn2)CC1 | 
 |  |  | 0.0032 | CN1[C@@H]2CC[C@H]1C[C@@H](OC(=O)c1c[nH]c3ccccc13)C2 [TROPISETRON] | 
0.036 | 62 | 80 |  | CN1CCN(c2cc(-c3ccccc3)cnn2)CC1 | 
0.37 | 13 | 116 |  | CN1CCN(c2nnc(-c3ccccc3)c3ccccc23)CC1 | 
